Measurements from publication PMC12366268 (The Febs Journal, 2025).
Where two headings read alike, the source gives them in different places.

Legend:
[1] = Stability in human serum measured by mass spectrometry; format: in vitro ADME; details: 25% human serum in PBS
Method in brief: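 Peptide at 10 μM was incubated in 25% human serum in PBS at 37 °C. Aliquots were taken at 0, 2.5, 5, 10, 20, 40 and 60 min into 0.2% formic acid (1:4) containing an internal standard and held at 4 °C. Peptide abundance relative to the internal standard was measured by mass spectrometry and plotted against incubation time.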

PCNA = PCNA (Homo sapiens, UniProt P12004); assay: Isothermal titration calorimetry; format: binding; details: ITC, pH 7.4, 25 °C, mean ± SEM of n = 3
Sequence of PCNA (P12004 whole entry): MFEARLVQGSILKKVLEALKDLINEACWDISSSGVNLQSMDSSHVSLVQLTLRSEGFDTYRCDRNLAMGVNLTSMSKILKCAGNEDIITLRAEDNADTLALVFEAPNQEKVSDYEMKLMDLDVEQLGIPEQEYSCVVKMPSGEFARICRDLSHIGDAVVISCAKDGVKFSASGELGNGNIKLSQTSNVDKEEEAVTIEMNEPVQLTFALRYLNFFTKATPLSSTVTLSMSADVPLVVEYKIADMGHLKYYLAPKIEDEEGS
Method in brief: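 His6-tagged PCNA (HRV 3C site) was IPTG-induced at 37 °C, then purified by Ni-NTA and Superdex 200 SEC. Protein was buffer-exchanged into 20 mM sodium phosphate, 0–500 mM NaCl, 1 mM TCEP, pH 7.4, with peptides dissolved in the same buffer. PCNA was in the cell, peptide in the syringe; 25 °C, 750 rpm stirring. Data were fitted to a one-set-of-sites model; triplicates, SEM.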

[2] = molecular target: T1, proliferating cell nuclear antigen (PCNA) (UniProt P12004 1-261); assay: ITC
T1 sequence (P12004 whole entry): as above

[3] = molecular target: T1, proliferating cell nuclear antigen …; assay: ITC; remark: listed apart in the source
[4] = molecular target: T1, proliferating cell nuclear antigen …; assay: ITC; remark: listed apart in the source
[5] = molecular target: T1, proliferating cell nuclear antigen …; assay: ITC; remark: listed apart in the source
[6] = molecular target: T1, proliferating cell nuclear antigen …; assay: ITC; remark: listed apart in the source
[7] = molecular target: T1, proliferating cell nuclear antigen …; assay: ITC; remark: listed apart in the source

Row | Molecule | N (binding stoichiometry) (PCNA; 100 mM NaCl) | ΔH (PCNA; 100 mM NaCl) [kcal/mol] | −TΔS (PCNA; 100 mM NaCl) [kcal/mol] | N (binding stoichiometry) (PCNA; 200 mM NaCl) | ΔH (PCNA; 200 mM NaCl) [kcal/mol] | −TΔS (PCNA; 200 mM NaCl) [kcal/mol] | N (binding stoichiometry) (PCNA; 300 mM NaCl) | ΔH (PCNA; 300 mM NaCl) [kcal/mol] | Kd [2] [nM] | dH [2] [kcal/mol] | stoichiometry N [2] | Kd [3] [nM] | dH [3] [kcal/mol] | stoichiometry N [3] | Kd [4] [nM] | dH [4] [kcal/mol] | stoichiometry N [4] | Kd [5] [nM] | dH [5] [kcal/mol] | stoichiometry N [5] | other results
1 | CSCC[C@H](NC(=O)[C@H](CO)NC(=O)[C@@H](NC(=O)[C@H](CCC(N)=O)NC(=O)[C@H](CCCNC(=N)N)NC(=O)[C@H](CCCNC(=N)N)NC(=O)[C@H](CCCCN)NC(=O)[C@H](CCCNC(=N)N)NC(C)=O)[C@@H](C)O)C(=O)N[C@H](C(=O)N[C@@H](CC(=O)O)C(=O)N[C@@H](Cc1ccccc1)C(=O)N[C@@H](Cc1ccc(O)cc1)C(=O)N[C@@H](Cc1c[nH]cn1)C(=O)N[C@@H](CO)C(=O)N[C@@H](CCCCN)C(=O)N[C@@H](CCCNC(=N)N)C(=O)N[C@@H](CCCNC(=N)N)C(N)=O)[C@@H](C)O [p21_140–156] |  |  |  |  |  |  |  |  |  |  |  |  |  |  |  |  |  |  |  |  | half-life at 10 μM [1]: ~11 min
2 | Ac-KKKKQTSMTDFYHSKKK-NH2 [p21All–K] | 0.92 ± 0.01 | -16.3 ± 0.48 | 6.69 ± 0.48 | 0.75 ± 0.02 | -17.7 ± 0.96 | 8.84 ± 0.96 | 0.71 ± 0.02 | -19.1 ± 0.72 |  |  |  |  |  |  |  |  |  |  |  |  | −TΔS (PCNA; 300 mM NaCl): 9.8 ± 0.72 kcal/mol; N (binding stoichiometry) (PCNA; 400 mM NaCl): 0.80 ± 0.02; ΔH (PCNA; 400 mM NaCl): -18.2 ± 0.72 kcal/mol; −TΔS (PCNA; 400 mM NaCl): 9.8 ± 0.96 kcal/mol
3 | Ac-KRKKQTSMTDFYHSRKK-NH2 [p21SWAP] | 0.95 ± 0.04 | -14.5 ± 0.22 | 4.9 ± 0.22 | 0.79 ± 0.09 | -18.2 ± 0.48 | 9.08 ± 0.48 | 0.82 ± 0.04 | -17.2 ± 0.96 |  |  |  |  |  |  |  |  |  |  |  |  | −TΔS (PCNA; 300 mM NaCl): 8.6 ± 0.96 kcal/mol; N (binding stoichiometry) (PCNA; 400 mM NaCl): 0.79 ± 0.01; ΔH (PCNA; 400 mM NaCl): -17.7 ± 0.48 kcal/mol; −TΔS (PCNA; 400 mM NaCl): 9.08 ± 0.48 kcal/mol
4 | Ac-RRRRQTSMTDFYHSRRR-NH2 [p21All–R] | 0.80 ± 0.05 | -20.8 ± 0.24 | 10.8 ± 0.48 | 0.73 ± 0.01 | -20.1 ± 0.72 | 10.8 ± 0.72 | 0.68 ± 0.01 | -20 ± 0.22 |  |  |  |  |  |  |  |  |  |  |  |  | −TΔS (PCNA; 300 mM NaCl): 11 ± 0.24 kcal/mol; N (binding stoichiometry) (PCNA; 400 mM NaCl): 0.61 ± 0.02; ΔH (PCNA; 400 mM NaCl): -19.4 ± 0.72 kcal/mol; −TΔS (PCNA; 400 mM NaCl): 10.5 ± 0.72 kcal/mol
5 | Ac-KKKKQTSMTDFYHSKKK-NH2 [p21_(All–K) peptide] |  |  |  |  |  |  |  |  | 653 | -18.2 | 0.8 | 347 | -17.7 | 0.75 | 87 | -16.3 | 0.92 | 456 | -19.1 | 0.71 | 
6 | Ac-RRRRQTSMTDFYHSRRR-NH2 [p21_(All–R) peptide] |  |  |  |  |  |  |  |  | 398 | -19.4 | 0.61 | 139 | -20.1 | 0.73 | 45 | -20.8 | 0.8 | 273 | -20 | 0.68 | 
7 | Ac-KRKKQTSMTDFYHSRKK-NH2 [p21_(SWAP) peptide] |  |  |  |  |  |  |  |  | 547 | -17.7 | 0.79 | 206 | -18.2 | 0.79 | 87 | -14.5 | 0.95 | 407 | -17.2 | 0.82 | 
8 | Ac-RKRRQTSMTDFYHSKRR-NH2 [p21_(140–156) peptide (wild-type p21 PIP-degron with flanking regions)] |  |  |  |  |  |  |  |  | 606 | -22.2 | 0.8 | 182 | -21.5 | 0.86 | 68 | -18.1 | 0.86 | 341 | -21.4 | 0.76 | Kd [6]: 579 nM; dH [6]: -21.3 kcal/mol; stoichiometry N [6]: 0.72; Kd [7]: 19 nM; dH [7]: -17.7 kcal/mol; stoichiometry N [7]: 0.77
9 | Ac-QTSMTDFYHS-NH2 [p21_(core) peptide (isolated p21 core motif QTSMTDFYHS)] |  |  |  |  |  |  |  |  |  |  |  |  |  |  |  | -13.4 | 0.7 | 34300 | -21 | 0.71 | 
